Measured values as given in the RNAGym collection of RNA variant scans (doi:10.1126/science.aae0568).
Fewer inactive variants are shown than the library holds.

B1: tRNA (parent)
chain: GUUCCGUUGGCGUAAUGGUAACGCGUCUCCCUCCUAAGGAGAAGACUGCGGGUUCGAGUCCCGUACGGAACG

Variants of: B1
Test: yeast fitness relative to wild type (ratio to wild type); higher = fitter; tRNA-Arg(CCU), competitive growth, 37 C, YPD
Summary of the method: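 Gene amplicons from the start population and from each of six end populations were read by 100-nucleotide paired-end sequencing. Those end populations came from pooled Saccharomyces cerevisiae strains carrying tRNA-Arg(CCU) gene variants at the native locus, competed in YPD at 37°C for 24 hours. Fitness relative to wild type was worked out from changes in genotype frequencies. Genotypes needed ≥ 100 starting reads, and estimates < 0.5 were set to 0.5.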

Row | Variant | yeast fitness
1 | C11U A20C G25C C27A A37U | ≤ 0.5
2 | U7A A45C U47C C55U A65C A69C | ≤ 0.5
3 | G44A G63A | 0.97
4 | A21U G38C G44C C62A | ≤ 0.5
5 | G10A A14U A20G U26G C31G C34G A42U A43C G50C A70C | ≤ 0.5
6 | G10A G25C | 0.656
7 | U2C C24G C29U C62G C66A | ≤ 0.5
8 | C30G A57U C66U A70U | ≤ 0.5
9 | G12A A21G G39A A45G G50A A69U | ≤ 0.5
10 | U32C G44C | 0.842
11 | C11U C46G G51A | 0.571
12 | C27U G58C A70U | 0.876
13 | G12C A20U C33U | 0.555
14 | C5U C22A C33G C55U | ≤ 0.5
15 | A15C C29U A69C | ≤ 0.5
16 | A37U G38C | 0.557
17 | A21G A42C G50A | 0.648
18 | U2A G50C C55G C62G | ≤ 0.5
19 | G10A C46A | 0.677
20 | C4A A14G A36C U59A | 0.686
21 | U2G U28C | 0.825
22 | C29G A43U C46U G67C | ≤ 0.5
23 | C5G A15G C61U | 0.539
24 | C4G U35C C55G | ≤ 0.5

Row | Variant | yeast fitness
25 | U3C C22G C27G C31G C61G A69U | 0.615
26 | C4G A15U C33A G52C C55G | ≤ 0.5
27 | A45U G50A C55G A70U | ≤ 0.5
28 | U26C G48C | 0.86
29 | G23C G44C G68C | ≤ 0.5
30 | A42U G52A | 0.808
31 | C33G A36G | 0.699
32 | G25A G51C | 0.575
33 | U13C C24G G67C | ≤ 0.5
34 | C5G G6C C49A | ≤ 0.5
35 | A14U U28A C33U | 0.714
36 | U26G C49U | 0.974
37 | U3C G25A C29U | 0.681
38 | C11G A14C C55G A57U G67A | ≤ 0.5
39 | C4U G12C A21C C29G A36G C46U G58A | ≤ 0.5
40 | C22A G67U | 0.774
41 | C24G C30A G44C U47C U59A A69C A70C | 0.884
42 | C4G C30U A42U G50C C62A | 0.511
43 | C5G A37C A42U | 0.533
44 | C5A C61G A70G | 0.585
45 | C5A C11G G41C A57G | 0.554
46 | C33G G52A G56U | ≤ 0.5
47 | U2A C31U A37U | ≤ 0.5
48 | U3C C61U U64C | 0.72

Row | Variant | yeast fitness
49 | C5G A14C C29U C33G | ≤ 0.5
50 | A45C A57C | 0.573
51 | A14U C34G C61G | ≤ 0.5
52 | U35A A42C | 0.643
53 | C46U G50C C55A G63A C66U | ≤ 0.5
54 | U19C U32A G67A | 0.65
55 | C34U A37G | 0.538
56 | G17A G68C | 0.928
57 | A37U C49U | 0.68
58 | U13G C60U | 0.747
59 | C4U C24G U26A U28G C66A | ≤ 0.5
60 | C49G U64C | 0.972
61 | A57U A70C | 0.7
62 | C11G U16A G23C C30U C34U A69U | 0.844
63 | C30G A43U G48C C55A | 0.557
64 | G50C C55U | 0.716
65 | U7G A14U | 0.675
66 | U16A C24G A43C | 0.512
67 | U13G A20U A42G U59A A65G | ≤ 0.5
68 | G12A C29G A65U | 0.58
69 | U16C U19A C29U | 0.615
70 | C24U G48C | 0.955
71 | U28G C29G G41A | ≤ 0.5
72 | G17C C22G C30U G41C | 0.612

Row | Variant | yeast fitness
73 | G6A G38C | 0.808
74 | C27G A45G G48A C66U | ≤ 0.5
75 | G23C C49G | 0.563
76 | G6C G12A C33U A65G A70G | ≤ 0.5
77 | G25A C34A | 0.77
78 | C24U G56A | 0.998
79 | C4U G6C U7A | ≤ 0.5
80 | G25C G52A | 0.748
81 | C30G C60A | 0.739
82 | C33U A65U | 0.816
83 | A14U A40C A57C C61U | ≤ 0.5
84 | C31U C34G C62U A70G | ≤ 0.5
85 | A14G C29A A37G | ≤ 0.5
86 | C49G A57C G67U | 0.576
87 | A15G A36G G44C | 0.659
88 | C5A G17A C55U | ≤ 0.5
89 | C4U U13A A14U C29U A37G A57C | ≤ 0.5
90 | G10A U26C | 0.736
91 | U8C G50A A69U | 0.804
92 | G10A U28A U59A | ≤ 0.5
93 | A14G A37C A65G | 0.659
94 | U2G C24U A69U | 0.681
95 | C11G A36C A45G A57C C61G | ≤ 0.5
96 | C11U A15U C33A | ≤ 0.5

Row | Variant | yeast fitness
97 | U19C C27A A43G | 0.606
98 | C5U C34G | 0.788
99 | U8C C29A C34G A36G A40C G41A U47A U64C | ≤ 0.5
100 | C29G | 0.686
101 | U3G A15G A21U G48A | ≤ 0.5
102 | A37C A45U G67C G68A | ≤ 0.5
103 | U13A C22A A36U A65G | ≤ 0.5
104 | G6C A40G A42G A57C C66U | ≤ 0.5
105 | C27U C33U A40C C55A A65G | 0.503
106 | A15U A40G | 0.598
107 | C5A A20C C61U | ≤ 0.5
108 | A15C C46U | 0.939
109 | U13C C22A | 0.791
110 | A15G G25A U28C U35A G38A C46G C62U | 0.527
111 | U8C G44A | 1.01
112 | C4G U8C C60U G63C G68A | ≤ 0.5
113 | A15G U53A C55A U64G | 0.571
114 | G39C C49G C66U | ≤ 0.5
115 | C33U U47A | 0.829
116 | U26G G56A | 0.919
117 | U35G A45U | 0.589
118 | G12C G67C | 0.825
119 | C22A C33U U54G | ≤ 0.5
120 | C62G C66A | ≤ 0.5

Row | Variant | yeast fitness
121 | G23C C31G G50A | ≤ 0.5
122 | C5U G25A C49A A69U | ≤ 0.5
123 | A21G U53A U54C C61G | 0.718
124 | G12C U47C | 0.958
125 | C22G C24G C29U C33U A37C G52A | 0.625
126 | C5A C24G C31G G51C U59G | ≤ 0.5
127 | U8A C24A | 0.624
128 | C24G C31A A42G A43U | ≤ 0.5
129 | C22G G39A A42U A57C | ≤ 0.5
130 | A15G G17A C49U | 0.687
131 | U59A C62U | 0.922
132 | G6A C27U C29A G58C C66U | ≤ 0.5
133 | G18C C46U C61G | ≤ 0.5
134 | C22G C31G U53A | ≤ 0.5
135 | C4U C27U G39C G52A G56A | 0.614
136 | A14U A42G A43G C66G | ≤ 0.5
137 | U28C A37C G56A U59C | ≤ 0.5
138 | C11A C22G C29U U32C | 0.706
139 | U3G C5U A70G | ≤ 0.5
140 | A14G U32G C60U C62U | 0.539
141 | U2C U3A A14C C30U A40U C49U | ≤ 0.5
142 | U8G G38A G68U | ≤ 0.5
143 | C5G G12C A45C C46U C55U C62U | ≤ 0.5
144 | A15U A21C C24G C29U A42C G56U U59A | ≤ 0.5

Row | Variant | yeast fitness
145 | U13A C49A | 0.654
146 | C5U C34G U35C | 0.533
147 | G6A C29A U32C A42U G67A | ≤ 0.5
148 | U19G C49A C62G C66U A70G | ≤ 0.5
149 | C5U C29A U32C C60A | 0.596
150 | C11G A36C G52C G56A | ≤ 0.5
151 | U19C A20U A42C A65C A69U | ≤ 0.5
152 | C5A A14G A20U A37C C49A | ≤ 0.5
153 | A21U A42G G50C U59C | ≤ 0.5
154 | U7A G52A A69C | ≤ 0.5
155 | C11U G25C A40U C49G G63C | ≤ 0.5
156 | G9A U16A | 1.08
157 | U7G U26C | 0.88
158 | U3C U32A | 0.817
159 | U7A G44C C66U | ≤ 0.5
160 | A36C A40C | 0.572
161 | U2A C5A G41A A42C G50C A70G | ≤ 0.5
162 | U7G A15C C24U A43G G51A U54C | 0.634
163 | U13C A20G G39A G48C | ≤ 0.5
164 | G12A A42U | 0.856
165 | A40G G56A | 0.998
166 | C11U C29U A40C C49G | 0.648
167 | C4A U64C G68C | 0.971
